A short description of series [1]: Binding affinity to Triton-X 100 assessed as aggregate formation at 1:1 ratio of Triton-X 100 to compound by dynamic light scattering analysis. In a few lines:
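Dynamic light scattering in NMR buffer, samples filtered through 0.22 μm and centrifuged 5 min at 13 500 rpm before measurement. Autocorrelation accumulated 150 s at a 173° scattering angle, in replicates of 3–5, with water viscosity used in analysis; intensity or volume size distributions reported.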

A short description of series [2]: Aggregation property of the compound assessed as shift in peak width by 1H-NMR analysis. It counts as physicochemical. In a few lines:
(§1)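 Line widths, chemical shifts and peak intensities tracked; CAC taken as the concentration where intensities deviate from linear dependence, or, for line width, the minimal concentration that increases peak width.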

Series [3] is described as follows: Aggregation property of the compound assessed as change in chemical shift by 1H-NMR analysis. It counts as physicochemical. In a few lines:
as §1

The target of series [4] is T1, Rap guanine nucleotide exchange factor 3 (Homo sapiens) (UniProt O95398).
T1 sequence (whole entry): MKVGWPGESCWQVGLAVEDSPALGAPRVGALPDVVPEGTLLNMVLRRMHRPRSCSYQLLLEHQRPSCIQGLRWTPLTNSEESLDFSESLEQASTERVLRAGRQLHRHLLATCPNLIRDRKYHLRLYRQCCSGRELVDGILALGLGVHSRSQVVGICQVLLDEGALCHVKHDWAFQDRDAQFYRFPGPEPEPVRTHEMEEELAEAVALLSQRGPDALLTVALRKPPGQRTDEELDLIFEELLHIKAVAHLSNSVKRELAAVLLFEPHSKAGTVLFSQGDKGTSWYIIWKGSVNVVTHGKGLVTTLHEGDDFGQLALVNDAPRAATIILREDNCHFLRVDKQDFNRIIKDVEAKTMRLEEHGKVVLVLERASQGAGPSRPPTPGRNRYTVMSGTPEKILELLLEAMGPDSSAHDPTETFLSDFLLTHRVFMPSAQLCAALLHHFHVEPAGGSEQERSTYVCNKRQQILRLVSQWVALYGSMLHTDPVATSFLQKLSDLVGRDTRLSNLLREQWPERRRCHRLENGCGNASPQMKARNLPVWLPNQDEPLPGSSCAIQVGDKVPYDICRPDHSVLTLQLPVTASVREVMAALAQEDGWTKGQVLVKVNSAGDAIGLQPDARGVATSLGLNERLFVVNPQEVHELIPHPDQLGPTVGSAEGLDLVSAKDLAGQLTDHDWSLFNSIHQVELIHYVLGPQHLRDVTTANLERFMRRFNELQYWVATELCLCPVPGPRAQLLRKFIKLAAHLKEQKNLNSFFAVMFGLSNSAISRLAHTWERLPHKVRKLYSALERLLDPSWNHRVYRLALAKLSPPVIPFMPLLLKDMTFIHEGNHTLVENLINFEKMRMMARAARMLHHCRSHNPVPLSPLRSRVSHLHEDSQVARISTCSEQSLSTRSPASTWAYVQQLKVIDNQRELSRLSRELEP
Nature of the series: Binding affinity to human EPAC1 cAMP binding domain (149 to 318 residues) at 100 uM in presence of triton X-100 by [15N-1H]HSQC spectroscopic analysis.

A short description of series [5]: Binding affinity to Triton-X 100 assessed as inter-molecular cross relaxation at 100 uM by NOESY spectra analysis. In a few lines:
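2D NOESY and ROESY of 100 μM ESI with 0.025% Triton X-100 or 500 μM ESI with 0.05% Triton X-100; 2K × 512 complex points, 12 ppm spectral width centred at 4.7 ppm, intra- and intermolecular cross-peaks mapped.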

The nature of series [6]: Binding affinity to Triton-X 100 assessed as inter-molecular saturation transfer at 100 uM at 6.61 ppm by STD spectra analysis. In a few lines: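 STD NMR, saturation by a train of 40 Gaussian pulses of 50 ms each; selective on-resonance irradiation at the stated ppm (TX at 7.48 ppm), off-resonance at 30 ppm, interleaved and subtracted by phase cycling. 32K points, 16 ppm width centred at 4.7 ppm, 256 scans, 16 dummy scans, 0.1 s recycle delay (~15 min); 3 Hz exponential line broadening.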

The target of series [7] is T1, Rap guanine nucleotide exchange factor 3 (Homo sapiens). The series can be described thus: Binding affinity to human EPAC1 cAMP binding domain (149 to 318 residues) assessed as change in chemical shift at 50 to 250 uM using aggregate form of compound by [15N-1H]HSQC spectroscopic analysis.
Series [8] has the same target. Nature of the series: Binding affinity to human EPAC1 cAMP binding domain (149 to 318 residues) assessed as residue-dependent change in chemical shift at 100 uM using aggregate form of compound by [15N-1H]HSQC spectroscopic analysis.
Series [9] addresses T2, Rap guanine nucleotide exchange factor 3 (Homo sapiens, UniProt O95398).
T2 sequence (O95398 whole entry): T1 sequence (whole entry)
Nature of the series: Inhibition of 8-NBD-cAMP binding to human EPAC1 cAMP binding domain (149 to 318 residues) by fluorescence assay.

Series [10] can be described thus: Reversible binding affinity to Triton-X 100 at dilution from 100 uM by 1H-NMR spectra analysis.
Series [11] is described as follows: Binding affinity to Triton-X 100 assessed as change in chemical shift at 100 uM by 1H-NMR spectra analysis.
The target in series [12] is T1, Rap guanine nucleotide exchange factor 3 (Homo sapiens). The series can be described thus: Binding affinity to human EPAC1 cAMP binding domain (149 to 318 residues) at 200 to 300 uM in presence of triton X-100 using aggregate form of compound by [15N-1H]HSQC spectroscopic analysis.
The target is the same in series [13]. The series can be described thus: Binding affinity to human EPAC1 cAMP binding domain (149 to 318 residues) at 400 uM in presence of 0.1% triton X-100 by [15N-1H]HSQC spectroscopic analysis.
For series [14], the target named is T3, Albumin (Homo sapiens, UniProt P02768). The series can be described thus: Binding affinity to human serum albumin assessed as line broadening at 100 uM by 1D 1H NMR analysis.
T3 sequence (P02768 whole entry): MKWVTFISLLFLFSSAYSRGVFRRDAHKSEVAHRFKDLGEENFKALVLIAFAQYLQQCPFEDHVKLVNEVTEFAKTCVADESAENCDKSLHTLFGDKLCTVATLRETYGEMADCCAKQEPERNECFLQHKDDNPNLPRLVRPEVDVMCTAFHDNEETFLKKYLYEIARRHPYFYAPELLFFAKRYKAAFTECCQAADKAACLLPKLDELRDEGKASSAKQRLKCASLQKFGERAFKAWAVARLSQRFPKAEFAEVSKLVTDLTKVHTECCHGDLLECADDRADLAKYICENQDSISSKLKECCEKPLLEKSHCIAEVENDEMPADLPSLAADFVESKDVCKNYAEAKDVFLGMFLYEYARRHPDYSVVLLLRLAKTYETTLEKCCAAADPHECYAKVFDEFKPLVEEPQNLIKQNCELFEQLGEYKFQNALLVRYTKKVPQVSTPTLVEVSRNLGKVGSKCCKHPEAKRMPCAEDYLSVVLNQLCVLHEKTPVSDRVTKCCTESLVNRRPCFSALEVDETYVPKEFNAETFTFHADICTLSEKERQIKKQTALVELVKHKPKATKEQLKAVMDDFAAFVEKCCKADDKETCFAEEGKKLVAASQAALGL
The target in series [15] is T3, Albumin. Nature of the series: Displacement of ANS from human serum albumin up to 50 uM by fluorescence assay. In a few lines: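 Fluorescence competition: 2.5 μM HSA with 5 or 100 μM ANS, ligand added over a concentration range. Excitation 360 nm; emission read at 460 and 480 nm to check for blue shift. Signal normalized between ANS alone (minimum) and HSA:ANS (maximum).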

The nature of series [16]: Aggregation property of the compound in NMR buffer at 250 uM by surface plasmon resonance analysis. It counts as physicochemical. In a few lines: (§2)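 SPR on a nonfunctionalized gold nanoparticle sensor; samples in NMR buffer with DMSO at 1.25%, injected at 33 μL/min alongside matched DMSO controls (with HSA where present, 25 μM), in duplicate. Surface regenerated only after HSA-containing injections.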

In series [17] the target is T3, Albumin. The series can be described thus: Binding affinity to human serum albumin assessed as inhibition of compound aggregation at 250 uM by surface plasmon resonance analysis. In a few lines:
as §2
(In SPR one partner is held on a chip, and binding of the other changes the refractive index at the surface.)

Series [18] concerns the target T3, Albumin. Nature of the series: Binding affinity to human serum albumin assessed as inhibition of compound aggregation at 500 uM by surface plasmon resonance analysis.
Series [19] addresses T2, Rap guanine nucleotide exchange factor 3. Nature of the series: Binding affinity to human EPAC1 cAMP binding domain (149 to 318 residues) using monomeric form of compound by [15N-1H]HSQC spectroscopic analysis.

Structures are written as SMILES. The source made the active and inactive calls. No cut-off for these calls is given here.

Consider `CC(C)(C)c1cc(C(=O)/C(C#N)=N/Nc2cccc(Cl)c2)no1`, for which, in series [1], the outcome was inactive. For the same molecule, the Activity result is given as “Not Active” in [2]; “Not Active” in series [3]; “Active” at Albumin [14]; “Active” on Albumin [15]; “Active” in series [16]. The result in [4], in [5], in series [6], in series [7], in [8] and in series [10] was Active. For the same molecule, the outcome in series [11], in series [12] and in series [13] was Active. Besides, the Kd in [9] and in series [19] was 20 µM throughout. Further, the “inhibition (INH)” value at Albumin [17] is given as “Active”; on Albumin [18] it was “Not Active”.
